The results in this text go back to ChEMBL document CHEMBL3352791, “Thioaryl naphthylmethanone oxime ether analogs as novel anticancer agents” (J Med Chem, 2014).

What is called EC50 is the concentration needed to bring the measured effect to its halfway point. A higher EC50 goes with lower potency in that assay. As usually defined, the IC50 is the concentration at which inhibition is half-maximal. Read a high IC50 as weaker potency in that assay.

Activity calls are given as the source filed them. The calls are words filed in the database; no cut-off is given here.

One test relates to Ishikawa. Put plainly: Antiproliferative activity against human ER-positive Ishikawa cells after 24 hrs by MTT assay. Format: functional, cell-based. As to conditions: ishikawa. For orientation: Tetrazolium dyes change colour on reduction, which living cells bring about.
Another test relates to HeLa. The test can be described thus: Antiproliferative activity against human HeLa cells after 24 hrs by MTT assay. As to conditions: hela. In kind it is functional, cell-based.
A further test has as its system SW-620. The test can be described thus: Antiproliferative activity against human SW620 cells after 24 hrs by MTT assay. In kind it is functional, cell-based. As to conditions: SW-620, 24 h. In short, it runs like this: (§1)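 MTT viability: cells seeded at 1×10^4 per well in DMEM with 10% FBS, left to adhere overnight, then serum-starved 4 h. Compounds were given at a range of doses, with 0.1% DMSO vehicle as control. EC50 was taken from dose-response curves spanning 100nM-50µM. Data are mean ± SEM from at least three independent experiments.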

Test [1] in a line: Antiproliferative activity against mouse NIH/3T3 cells after 24 hrs by MTT assay. Format: functional, cell-based. As to conditions: NIH3T3, 24 h. In short, it runs like this:
as §1

The subject of test [2] is MCF7. Put plainly: Cell cycle arrest in human […] cells assessed as accumulation at G1 phase at 2.5 uM by propidium iodide staining by FACS analysis (reference value: 62.88%). Format: functional.
Test [3] relates to MCF7. Put plainly: Cell cycle arrest in human […] MCF7 cells assessed as accumulation at S phase at 5 uM by propidium iodide staining by FACS analysis (reference value: 24.76%). Format: functional.
The test system of test [4] is MCF7. Put plainly: Cell cycle arrest in human […] cells assessed as accumulation at G2 phase at 7.5 uM by propidium iodide staining by FACS analysis (reference value: 10.96%). In kind it is functional.
For test [5], the system named is MDA-MB-231. Put plainly: Cell cycle arrest in human […] cells assessed as accumulation at S phase at 5 uM by propidium iodide staining by FACS analysis (reference value: 13.72%). In kind it is functional. For orientation: In flow cytometry, cells or beads pass a laser one at a time.
In test [6] the test system is MDA-MB-231. The test can be described thus: Cell cycle arrest in human […] cells assessed as accumulation at G1 phase at 7.5 uM by propidium iodide staining by FACS analysis (reference value: 63.74%). Format: functional.
Test [7] concerns the target Insulin receptor (Homo sapiens) (UniProt P06213). Put plainly: Inhibition of IR (unknown origin) at 10 uM.
Test [8] has as its target Transforming growth factor beta-1 proprotein (Homo sapiens) (UniProt P01137). The test can be described thus: Inhibition of TGFbeta1 (unknown origin) at 10 uM.
For test [9], the system named is Mast/stem cell growth factor receptor Kit (Homo sapiens), P10721 [D816G]. The test can be described thus: Inhibition of cKit D816G mutant (unknown origin) at 10 uM. In short, it runs like this:
(§2)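 Cell-free kinase profiling was run as a standard 33P-ATP-based in vitro kinase assay.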

For test [10], the target named is RAF proto-oncogene serine/threonine-protein kinase (Homo sapiens) (UniProt P04049). Put plainly: Inhibition of c-RAF (unknown origin) at 10 uM. In short, it runs like this:
as §2

Test [11] has as its target Epidermal growth factor receptor (Homo sapiens) (UniProt P00533). Put plainly: Inhibition of EGF-induced EGFR phosphorylation at Tyr845 in human MCF7 cells at 1 uM by ELISA. In kind it is cell-based. A general note: In an ELISA, binding on a coated surface is turned into a signal by an enzyme label.
Test [12] deals with MDA-MB-231. The test can be described thus: Antiproliferative activity against human […] cells at 2.5 to 7.5 uM by annexin V-FITC/propidium iodide staining-based flow cytometric analysis. Format: functional, cell-based.
For test [13], the system named is MCF7. The test can be described thus: Cytotoxicity against human […] cells assessed as cell viability at 5 uM by MTT assay in presence of z-LEHD-FMK caspase-9 inhibitor. In kind it is functional, cell-based. In short, it runs like this:
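Cells seeded 1×10^4/well in DMEM with 10% FBS, adhered overnight, serum-starved 4 h; pre-incubated 2 h with Z-IETD-FMK or Z-LEHD-FMK (10µM each), then 5μM compound for a further 24 h; viability by MTT.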

Test [14] has as its system MDA-MB-231. Put plainly: Inhibition of VEGF-C expression in human MDA-MB-231 cells at 1 uM after 24 hrs by qPCR analysis. Format: functional, cell-based. The method, boiled down:
(§3)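 Gene expression was measured by qPCR in MDA-MB-231 breast cancer cells treated with 1µM compound. GAPDH served as the housekeeping internal control.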

Test [15] concerns MDA-MB-231. The test can be described thus: Inhibition of TGF-betaR1 expression in human MDA-MB-231 cells at 1 uM after 24 hrs by qPCR analysis. Format: functional, cell-based. In short, it runs like this:
as §3

The test system of test [16] is MCF7. The test can be described thus: Induction of apoptosis in human MCF7 cells xenografted in NIH-3 mouse assessed as increase in Bax to Bcl2 ratio in tumor at 16 mg/kg, po for 25 days by qPCR. In kind it is functional, organism-based. The arrangement: dose 16 mg/kg.
Test [17] has as its system MCF7. The test can be described thus: Inhibition of INS expression in human MCF7 cells at 5 uM by ELISA. In kind it is functional, cell-based.
Test [18] concerns the target Epidermal growth factor receptor (Homo sapiens) (UniProt P00533). The test can be described thus: Inhibition of EGF-induced EGFR phosphorylation at Tyr1045 in human MCF7 cells at 1 uM by ELISA. Format: cell-based.
Test [19] addresses Mitogen-activated protein kinase; ERK1/ERK2 (Homo sapiens) (UniProt P27361+P28482). The test can be described thus: Inhibition of EGF-induced ERK1/2 phosphorylation in human MCF7 cells at 1 uM by ELISA. In kind it is cell-based.
For test [20], the target named is RAC-alpha serine/threonine-protein kinase (Homo sapiens) (UniProt P31749). The test can be described thus: Inhibition of EGF-induced AKT phosphorylation in human MCF7 cells at 1 uM by ELISA. In kind it is cell-based.
In test [21] the target is Signal transducer and activator of transcription 3 (Homo sapiens) (UniProt P40763). Put plainly: Inhibition of EGF-induced STAT3 phosphorylation in human MDA-MB-231 cells at 1 uM by ELISA. Format: cell-based.
For test [22], the target named is RAC-alpha serine/threonine-protein kinase (Homo sapiens) (UniProt P31749). The test can be described thus: Inhibition of basal level AKT phosphorylation in human MCF7 cells at 1 uM by ELISA. In kind it is cell-based.
Test [23] concerns the target T1, Signal transducer and activator of transcription 1-alpha/beta (Homo sapiens) (UniProt P42224).
T1 sequence (whole entry): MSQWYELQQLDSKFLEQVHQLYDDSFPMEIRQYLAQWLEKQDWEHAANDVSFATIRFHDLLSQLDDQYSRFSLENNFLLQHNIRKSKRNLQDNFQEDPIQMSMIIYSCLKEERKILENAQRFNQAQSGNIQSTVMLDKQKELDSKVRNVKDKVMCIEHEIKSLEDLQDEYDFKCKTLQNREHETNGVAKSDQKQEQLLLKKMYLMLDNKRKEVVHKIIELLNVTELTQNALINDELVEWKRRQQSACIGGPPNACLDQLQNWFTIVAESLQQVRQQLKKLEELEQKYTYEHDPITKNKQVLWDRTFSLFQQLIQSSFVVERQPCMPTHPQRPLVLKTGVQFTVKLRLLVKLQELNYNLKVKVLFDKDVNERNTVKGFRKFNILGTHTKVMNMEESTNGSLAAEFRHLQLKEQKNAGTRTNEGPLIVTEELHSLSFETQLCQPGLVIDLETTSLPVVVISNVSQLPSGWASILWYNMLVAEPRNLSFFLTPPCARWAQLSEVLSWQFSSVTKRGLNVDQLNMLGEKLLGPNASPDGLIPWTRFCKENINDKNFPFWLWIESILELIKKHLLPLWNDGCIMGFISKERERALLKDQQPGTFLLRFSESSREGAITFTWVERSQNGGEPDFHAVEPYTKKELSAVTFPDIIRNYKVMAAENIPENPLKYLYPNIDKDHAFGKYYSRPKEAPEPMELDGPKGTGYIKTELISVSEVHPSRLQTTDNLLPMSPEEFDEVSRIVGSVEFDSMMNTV
The test can be described thus: Inhibition of basal level STAT1 phosphorylation in human MCF7 cells at 1 uM by ELISA. In kind it is cell-based.

Epidermal growth factor receptor (Homo sapiens), sequence (P00533 whole entry): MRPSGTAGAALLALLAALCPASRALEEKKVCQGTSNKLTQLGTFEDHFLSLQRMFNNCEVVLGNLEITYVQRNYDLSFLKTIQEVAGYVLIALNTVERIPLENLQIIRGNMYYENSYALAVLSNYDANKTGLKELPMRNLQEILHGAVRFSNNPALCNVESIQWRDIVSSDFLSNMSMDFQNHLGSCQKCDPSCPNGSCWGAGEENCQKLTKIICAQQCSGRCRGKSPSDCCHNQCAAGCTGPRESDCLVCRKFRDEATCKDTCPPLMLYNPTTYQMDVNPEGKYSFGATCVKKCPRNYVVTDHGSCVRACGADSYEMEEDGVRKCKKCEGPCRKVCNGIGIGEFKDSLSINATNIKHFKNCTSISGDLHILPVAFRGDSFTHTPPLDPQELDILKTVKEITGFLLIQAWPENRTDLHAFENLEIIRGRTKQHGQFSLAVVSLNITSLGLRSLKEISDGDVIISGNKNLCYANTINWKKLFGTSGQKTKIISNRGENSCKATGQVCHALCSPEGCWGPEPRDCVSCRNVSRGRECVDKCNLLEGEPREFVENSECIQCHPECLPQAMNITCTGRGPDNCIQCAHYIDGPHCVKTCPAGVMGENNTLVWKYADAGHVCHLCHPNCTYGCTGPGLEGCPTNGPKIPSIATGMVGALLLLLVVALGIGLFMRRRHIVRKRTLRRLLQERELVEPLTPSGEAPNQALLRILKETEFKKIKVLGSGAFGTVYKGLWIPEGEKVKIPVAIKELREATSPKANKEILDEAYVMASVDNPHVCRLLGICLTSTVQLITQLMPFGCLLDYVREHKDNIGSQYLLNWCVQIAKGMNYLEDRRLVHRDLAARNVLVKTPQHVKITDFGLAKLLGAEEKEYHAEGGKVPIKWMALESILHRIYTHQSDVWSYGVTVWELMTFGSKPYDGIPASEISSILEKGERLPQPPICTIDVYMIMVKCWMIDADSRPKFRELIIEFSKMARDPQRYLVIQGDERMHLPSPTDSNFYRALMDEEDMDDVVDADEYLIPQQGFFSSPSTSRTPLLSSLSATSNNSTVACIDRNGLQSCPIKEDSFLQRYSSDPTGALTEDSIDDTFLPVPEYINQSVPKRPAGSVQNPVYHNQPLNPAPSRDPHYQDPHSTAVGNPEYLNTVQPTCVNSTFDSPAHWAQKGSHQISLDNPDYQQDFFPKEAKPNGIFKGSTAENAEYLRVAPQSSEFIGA
RAC-alpha serine/threonine-protein kinase (Homo sapiens), sequence (P31749 whole entry): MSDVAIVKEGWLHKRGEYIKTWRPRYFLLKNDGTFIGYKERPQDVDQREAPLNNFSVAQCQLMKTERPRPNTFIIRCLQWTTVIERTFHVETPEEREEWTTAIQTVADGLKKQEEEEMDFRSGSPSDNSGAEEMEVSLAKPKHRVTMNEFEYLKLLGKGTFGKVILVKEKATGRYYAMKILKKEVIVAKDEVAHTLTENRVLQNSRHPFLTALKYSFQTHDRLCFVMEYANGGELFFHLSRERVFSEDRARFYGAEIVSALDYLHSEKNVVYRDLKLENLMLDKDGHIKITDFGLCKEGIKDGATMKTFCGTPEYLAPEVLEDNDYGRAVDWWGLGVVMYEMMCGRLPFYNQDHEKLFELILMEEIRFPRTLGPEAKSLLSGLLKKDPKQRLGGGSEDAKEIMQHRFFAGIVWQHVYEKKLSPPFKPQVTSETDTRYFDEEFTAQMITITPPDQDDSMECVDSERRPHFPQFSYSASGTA
RAF proto-oncogene serine/threonine-protein kinase (Homo sapiens), sequence (P04049 whole entry): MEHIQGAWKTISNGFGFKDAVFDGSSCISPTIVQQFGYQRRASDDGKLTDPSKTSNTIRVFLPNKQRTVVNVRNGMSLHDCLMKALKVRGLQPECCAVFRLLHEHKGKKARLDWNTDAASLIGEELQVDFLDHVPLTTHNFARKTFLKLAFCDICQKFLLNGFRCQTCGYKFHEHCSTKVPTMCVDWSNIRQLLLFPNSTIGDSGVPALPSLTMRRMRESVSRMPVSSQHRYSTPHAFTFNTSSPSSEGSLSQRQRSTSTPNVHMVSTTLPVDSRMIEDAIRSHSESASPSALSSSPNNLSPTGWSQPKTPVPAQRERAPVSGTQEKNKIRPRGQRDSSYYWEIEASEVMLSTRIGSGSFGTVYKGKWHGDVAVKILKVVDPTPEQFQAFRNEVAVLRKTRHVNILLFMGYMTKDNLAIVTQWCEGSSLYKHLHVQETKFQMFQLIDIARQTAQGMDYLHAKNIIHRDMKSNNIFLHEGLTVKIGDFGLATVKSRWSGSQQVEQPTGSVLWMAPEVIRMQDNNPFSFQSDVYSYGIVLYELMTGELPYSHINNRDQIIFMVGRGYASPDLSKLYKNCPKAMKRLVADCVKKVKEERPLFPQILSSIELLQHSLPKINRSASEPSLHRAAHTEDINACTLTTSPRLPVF
Insulin receptor (Homo sapiens), sequence (P06213 28-758 limits assumed): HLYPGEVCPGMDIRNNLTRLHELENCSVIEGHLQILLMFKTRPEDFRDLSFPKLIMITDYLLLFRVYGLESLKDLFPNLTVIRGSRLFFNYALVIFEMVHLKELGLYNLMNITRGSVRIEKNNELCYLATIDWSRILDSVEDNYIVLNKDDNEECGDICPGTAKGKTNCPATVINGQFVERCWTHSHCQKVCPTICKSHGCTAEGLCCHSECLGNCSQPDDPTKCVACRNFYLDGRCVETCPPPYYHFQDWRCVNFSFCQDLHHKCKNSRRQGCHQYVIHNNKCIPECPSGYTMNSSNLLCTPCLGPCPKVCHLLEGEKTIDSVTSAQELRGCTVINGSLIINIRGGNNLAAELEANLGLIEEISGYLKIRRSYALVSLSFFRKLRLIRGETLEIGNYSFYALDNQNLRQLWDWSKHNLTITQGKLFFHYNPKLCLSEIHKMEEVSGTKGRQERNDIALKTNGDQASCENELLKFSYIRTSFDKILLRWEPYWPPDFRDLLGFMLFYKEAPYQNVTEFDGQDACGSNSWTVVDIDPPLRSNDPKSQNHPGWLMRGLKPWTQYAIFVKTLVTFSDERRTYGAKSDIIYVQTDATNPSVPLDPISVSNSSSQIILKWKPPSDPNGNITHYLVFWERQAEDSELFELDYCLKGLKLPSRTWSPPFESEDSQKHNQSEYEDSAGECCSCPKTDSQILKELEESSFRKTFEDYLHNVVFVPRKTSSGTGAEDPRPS
Insulin receptor (Homo sapiens), sequence (P06213 763-1382 limits assumed): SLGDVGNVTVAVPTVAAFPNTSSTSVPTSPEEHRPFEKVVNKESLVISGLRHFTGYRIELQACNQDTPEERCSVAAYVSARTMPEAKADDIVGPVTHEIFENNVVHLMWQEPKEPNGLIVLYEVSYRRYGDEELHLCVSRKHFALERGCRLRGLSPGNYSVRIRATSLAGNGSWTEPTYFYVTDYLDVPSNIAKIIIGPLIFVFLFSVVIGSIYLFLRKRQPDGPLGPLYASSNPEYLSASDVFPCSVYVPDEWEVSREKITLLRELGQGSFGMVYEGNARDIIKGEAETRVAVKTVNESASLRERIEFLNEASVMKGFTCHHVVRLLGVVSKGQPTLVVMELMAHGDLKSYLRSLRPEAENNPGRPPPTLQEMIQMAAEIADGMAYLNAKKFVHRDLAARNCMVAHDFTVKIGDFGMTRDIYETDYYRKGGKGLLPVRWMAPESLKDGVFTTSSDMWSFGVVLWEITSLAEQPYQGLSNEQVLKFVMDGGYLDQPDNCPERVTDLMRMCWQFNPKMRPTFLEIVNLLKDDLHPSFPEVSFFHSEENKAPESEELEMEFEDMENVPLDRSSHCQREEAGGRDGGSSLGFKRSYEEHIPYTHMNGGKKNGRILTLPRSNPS
Signal transducer and activator of transcription 3 (Homo sapiens), sequence (P40763 whole entry): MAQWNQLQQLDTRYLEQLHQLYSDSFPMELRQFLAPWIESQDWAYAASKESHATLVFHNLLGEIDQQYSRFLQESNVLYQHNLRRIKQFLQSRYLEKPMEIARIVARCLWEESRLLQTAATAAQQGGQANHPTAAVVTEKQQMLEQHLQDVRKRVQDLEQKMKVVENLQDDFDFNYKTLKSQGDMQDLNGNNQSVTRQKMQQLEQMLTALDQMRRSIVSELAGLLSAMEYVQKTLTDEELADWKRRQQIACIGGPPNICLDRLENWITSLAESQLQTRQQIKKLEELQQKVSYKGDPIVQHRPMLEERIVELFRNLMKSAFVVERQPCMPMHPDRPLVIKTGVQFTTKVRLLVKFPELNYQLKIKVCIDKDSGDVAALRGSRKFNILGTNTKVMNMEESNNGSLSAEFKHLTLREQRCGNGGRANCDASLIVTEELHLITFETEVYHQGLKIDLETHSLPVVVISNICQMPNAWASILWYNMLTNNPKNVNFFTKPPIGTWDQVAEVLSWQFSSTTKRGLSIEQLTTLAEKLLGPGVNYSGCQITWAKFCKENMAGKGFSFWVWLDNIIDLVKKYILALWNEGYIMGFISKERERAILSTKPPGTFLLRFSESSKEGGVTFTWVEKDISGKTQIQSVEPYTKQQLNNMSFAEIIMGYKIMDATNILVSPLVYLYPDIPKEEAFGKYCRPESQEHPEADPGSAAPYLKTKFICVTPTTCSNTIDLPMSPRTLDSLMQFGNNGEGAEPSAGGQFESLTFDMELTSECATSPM
Transforming growth factor beta-1 proprotein (Homo sapiens), sequence (P01137 279-390 limits assumed): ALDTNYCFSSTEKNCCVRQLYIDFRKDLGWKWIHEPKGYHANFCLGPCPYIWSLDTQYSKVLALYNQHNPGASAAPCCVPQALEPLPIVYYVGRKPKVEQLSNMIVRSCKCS

Turning to `CCN(CC)CCO/N=C(\c1ccc(SC)cc1)c1cccc2ccccc12.O=C(O)C(=O)O`, the EC50 in the test with Ishikawa worked out at 12 µM; in the test on HeLa it was 7.5 µM; in the test on SW-620 it was 8.78 µM. The compound further gave an IC50 in test [1] of more than 20 µM. The Activity in the test with MCF7 [2] worked out at 70.71%; with MCF7 [3], 13.88%; in the test on MCF7 [4] it was 13.98%; in the test on MDA-MB-231 [5] it was 3.65%; in the test with MDA-MB-231 [6] it was 91.17%.

Take `CCN(CC)CCO/N=C(\c1ccc(SC)cc1)c1cccc2ccccc12`: the inhibition result (in test [7]; in test [8]; in test [9]; in test [10]; with MDA-MB-231 [14]; in the test with MDA-MB-231 [15]) was “inactive” each time. Moreover, the inhibition result (with MCF7 [17]; in test [22]; in [23]) was “inactive” in each case. Further, the inhibition result in [11], in test [18], in [19], in test [20] and in test [21] was “Active” in each case. The result in the test on MDA-MB-231 [12] and in the test on MCF7 [16] was Active. The outcome in the test on MCF7 [13] was inactive.
